Assays:
[1] = Cytotoxicity against mouse ScGT1 cells assessed as cell viability at EC50 after 5 days by calcein-AM assay; format: cell-based; conditions: read-out: INH
Method in brief: (§1)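 ScGT1 cells in DMEM with 10% FBS were plated at 25000 cells/well. Compounds were dissolved in DMSO, diluted in PBS and added at 10 nM–10 μM. Cells were incubated 5 days at 37 °C, 5% CO2. Viability was read by calcein-AM fluorescence as average percent viable cells versus untreated control. Values are mean of three experiments with SD.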

[2] = test system: ScGT1; experiment: Antiprion activity against scrapie prion protein-infected mouse ScGT1 cells assessed as accumulation of PrPSc at 1 uM after 5 days by Western blotting; format: cell-based
Method in brief: (§2)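 ScGT1 cells in DMEM with 10% FBS were split 1:10 into Petri dishes and grown 2 days at 37 °C, 5% CO2. Non-toxic compound concentrations (10 nM–2 μM) were then added. After 5 days, cell proteins were extracted, quantified, proteinase K-digested and western-blotted. PK-resistant PrPSc was quantified by densitometry. EC50 is half-maximal inhibition. Values are mean of three experiments with SD.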

[3] = Inhibition of scrapie prion protein-mediated lag phase prion fibril formation after 72 hrs by amyloid seeding assay
Method in brief: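 In vitro amyloid seeding assay of recombinant PrP fibril formation, with compounds at 2 μM. The read-out is lag phase in hours, compared against an untreated control. Significance was tested by Student's t-test, n = 4.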

[4] = Cytotoxicity against mouse ScGT1 cells assessed as cell viability at 1 uM after 5 days by calcein-AM assay; format: cell-based; conditions: read-out: Activity; method in brief: as §1
[5] = Antiprion activity against scrapie prion protein-infected mouse ScGT1 cells assessed as accumulation of PrPSc after 5 days by Western blotting; format: cell-based; conditions: ScGT1, 120 h; method in brief: as §2
[6] = Antioxidant activity in mouse ScGT1 cells assessed as inhibition of ROS formation at 1 uM after 3 hrs by TBARS assay; format: functional; conditions: ScGT1, 3 h
Method in brief: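 ScGT1 cells were treated at 1 μM, and lipid hydroperoxides and aldehydes were measured by the TBARS assay. Results are expressed as average percent TBARS of treated cells versus untreated cells. A water-soluble vitamin E derivative served as positive control. Values are mean ± SD, n = 3.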

[7] = Cytotoxicity against mouse ScGT1 cells assessed as cell viability at 0.2 uM after 5 days by calcein-AM assay; format: cell-based; conditions: read-out: Activity; method in brief: as §1
[8] = test system: ScGT1; experiment: Antiprion activity against scrapie prion protein-infected mouse ScGT1 cells assessed as accumulation of PrPSc at 0.2 uM after 5 days by Western blotting; format: cell-based; method in brief: as §2

Q: For `O=C1C=C(NCCCNc2c3c(nc4cc(Cl)ccc24)CCCC3)C(=O)C=C1NCCCNc1c2c(nc3cc(Cl)ccc13)CCCC2`, which viability at 120 h [1] is on record?
A: The viability at 120 h was 102%.

Q: What about the inhibition [2] of the same molecule?
A: Its inhibition is 105%.

Q: And the TIME [3]?
A: Its TIME is 57 h.

Q: What about the viability at 120 h, 1 µM [4] of the same molecule?
A: The viability at 120 h, 1 µM was 78.6%.

Q: What about the EC50 [5] of the same molecule?
A: Its EC50 is 170 nM.

Q: What about the inhibition at 1 µM [6] of the same molecule?
A: The inhibition at 1 µM was 69%.

Q: Which viability at 120 h [1] does the source give for `COc1ccc2nc3cc(Cl)ccc3c(NCCCN3CCN(CCCNc4c5ccc(Cl)cc5nc5ccc(OC)cc45)CC3)c2c1` here?
A: Its viability at 120 h is 92.4%.

Q: And the inhibition [2]?
A: Its inhibition is 102%.

Q: What about the TIME [3] of the same molecule?
A: Its TIME is 55 h.

Q: What about the viability at 120 h, 1 µM [4] of the same molecule?
A: Its viability at 120 h, 1 µM is 75.6%.

Q: What about the EC50 [5] of the same molecule?
A: The EC50 was 320 nM.

Q: And the inhibition at 1 µM [6]?
A: Its inhibition at 1 µM is 93%.

Q: With `COc1ccc2nc3cc(Cl)ccc3c(NCCCNCCCNC3=CC(=O)C(NCCCNCCCNc4c5ccc(Cl)cc5nc5ccc(OC)cc45)=CC3=O)c2c1` as the molecule, how does the viability at 120 h, 1 µM [4] read?
A: The viability at 120 h, 1 µM was 1.5%.

Q: And the viability at 120 h, 0.2 µM [7]?
A: The viability at 120 h, 0.2 µM was 65.8%.

Q: And the inhibition [8]?
A: The inhibition was 5.4%.

Q: Which viability at 120 h [1] does the source give for `O=C1C=C(NCCCNCCCNc2ccnc3cc(Cl)ccc23)C(=O)C=C1NCCCNCCCNc1ccnc2cc(Cl)ccc12` here?
A: The viability at 120 h was 91.3%.

Q: What about the inhibition [2] of the same molecule?
A: The inhibition was 49.1%.

Q: And the TIME [3]?
A: The TIME was 40 h.

Q: And the viability at 120 h, 1 µM [4]?
A: The viability at 120 h, 1 µM was 105%.

Q: What about the EC50 [5] of the same molecule?
A: The EC50 was 1200 nM.

Q: What about the inhibition at 1 µM [6] of the same molecule?
A: The inhibition at 1 µM was 83%.

Q: Which inhibition [2] does the source give for `COc1ccc2nccc(NCCCNC3=CC(=O)C(NCCCNc4ccnc5ccc(OC)cc45)=CC3=O)c2c1` here?
A: The inhibition was 4.7%.

Q: What about the viability at 120 h, 1 µM [4] of the same molecule?
A: Its viability at 120 h, 1 µM is 87.2%.

Q: For `O=C1C=C(NCCCNc2ccnc3cc(Cl)ccc23)C(=O)C=C1NCCCNc1ccnc2cc(Cl)ccc12`, which viability at 120 h [1] is on record?
A: Its viability at 120 h is 99.6%.

Q: What about the inhibition [2] of the same molecule?
A: The inhibition was 85.5%.

Q: And the TIME [3]?
A: The TIME was 53 h.

Q: And the viability at 120 h, 1 µM [4]?
A: Its viability at 120 h, 1 µM is 100%.

Q: What about the EC50 [5] of the same molecule?
A: The EC50 was 730 nM.

Q: What about the inhibition at 1 µM [6] of the same molecule?
A: The inhibition at 1 µM was 83%.

Q: Which inhibition [2] does the source give for `O=C1C=C(NCCNc2c3c(nc4ccccc24)CCCC3)C(=O)C=C1NCCNc1c2c(nc3ccccc13)CCCC2` here?
A: The inhibition was 7.1%.

Q: What about the viability at 120 h, 1 µM [4] of the same molecule?
A: Its viability at 120 h, 1 µM is 108%.

Q: With `O=C1C=C(NCCCNCCCNc2c3c(nc4ccccc24)CCCC3)C(=O)C=C1NCCCNCCCNc1c2c(nc3ccccc13)CCCC2` as the molecule, how does the inhibition [2] read?
A: The inhibition was 3.4%.

Q: What about the viability at 120 h, 1 µM [4] of the same molecule?
A: The viability at 120 h, 1 µM was 95.4%.

Q: With `Cc1c(C)c2c(c(C)c1O)CCC(C)(C(=O)O)O2` (configuration not stated) [TROLOX] as the molecule, how does the inhibition at 1 µM [6] read?
A: The inhibition at 1 µM was 71%.

Q: With `COc1ccc2nc3cc(Cl)ccc3c(NCCCNC3=CC(=O)C(NCCCNc4c5ccc(Cl)cc5nc5ccc(OC)cc45)=CC3=O)c2c1` as the molecule, how does the viability at 120 h [1] read?
A: The viability at 120 h was 75.2%.

Q: What about the inhibition [2] of the same molecule?
A: The inhibition was 89.7%.

Q: What about the TIME [3] of the same molecule?
A: Its TIME is 45 h.

Q: And the viability at 120 h, 1 µM [4]?
A: Its viability at 120 h, 1 µM is 65.5%.

Q: What about the EC50 [5] of the same molecule?
A: The EC50 was 680 nM.

Q: What about the inhibition at 1 µM [6] of the same molecule?
A: The inhibition at 1 µM was 83%.

Q: For `O=C1C=C(NCCNc2ccnc3cc(Cl)ccc23)C(=O)C=C1NCCNc1ccnc2cc(Cl)ccc12`, which inhibition [2] is on record?
A: Its inhibition is 6.2%.

Q: What about the viability at 120 h, 1 µM [4] of the same molecule?
A: Its viability at 120 h, 1 µM is 115%.

Q: With `O=C1C=C(NCCCNc2ccnc3cc(Cl)ccc23)C(=O)c2ccccc21` as the molecule, how does the inhibition [2] read?
A: Its inhibition is 2.9%.

Q: And the viability at 120 h, 1 µM [4]?
A: The viability at 120 h, 1 µM was 94.3%.

Q: For `COc1ccc2nc3cc(Cl)ccc3c(NCCNC3=CC(=O)C(NCCNc4c5ccc(Cl)cc5nc5ccc(OC)cc45)=CC3=O)c2c1`, which viability at 120 h, 1 µM [4] is on record?
A: Its viability at 120 h, 1 µM is 18.2%.

Q: What about the viability at 120 h, 0.2 µM [7] of the same molecule?
A: Its viability at 120 h, 0.2 µM is 80.1%.

Q: And the inhibition [8]?
A: Its inhibition is 3.1%.

— ChEMBL document CHEMBL1275403 (J Med Chem, 2010)
